Measurements from ChEMBL document CHEMBL4425133, “Discovery and Pharmacokinetic and Pharmacological Properties of the Potent and Selective MET Kinase Inhibitor 1-{6-[6-(4-Fluorophenyl)-[1,2,4]triazolo[4,3-b]pyridazin-3-ylsulfanyl]benzothiazol-2-yl}-3-(2-morpholin-4-ylethyl)urea (SAR125844)” (J Med Chem, 2016).
pIC50: −log10 of the molar value. In brackets after ≈: the same amount, converted by molar mass.

What was measured:
[1] = target: T1, Hepatocyte growth factor receptor (Homo sapiens, UniProt P08581); assay: Inhibition of wild type phosphorylated MET (unknown origin) pre-incubated for 30 mins before biotinylated poly(glutamate-alanine-tyrosine) peptide addition and measured after 5 mins by HTRF assay
[2] = target: T1, Hepatocyte growth factor receptor; assay: Inhibition of phosphorylated MET in human MKN45 cells assessed as reduction in pMET Y1230/1234/1235 level incubated for 1 hr by ELISA; assay type: cell-based
How it was run: (§1)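 MKN-45 is a MET-amplified human gastric tumour cell line.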

MKN-45 = assay: Antiproliferative activity against human MKN45 cells assessed as reduction in [14C]-thymidine incorporation incubated for 96 hrs by beta counting method; assay type: functional, cell-based; conditions: MKN-45, 96 h; how it was run: as §1
[3] = target: Hepatocyte growth factor receptor (Homo sapiens, UniProt P08581, L1195V); assay: Inhibition of phosphorylated MET L1195V mutant (unknown origin) pre-incubated for 30 mins before biotinylated poly(glutamate-alanine-tyrosine) peptide addition and measured after 5 mins by HTRF assay
[4] = target: Hepatocyte growth factor receptor (Homo sapiens, UniProt P08581, Y1230H); assay: Inhibition of phosphorylated MET Y1230H mutant (unknown origin) pre-incubated for 30 mins before biotinylated poly(glutamate-alanine-tyrosine) peptide addition and measured after 5 mins by HTRF assay
[5] = Lipophilicity, log D of the compound by HPLC method; assay type: physicochemical
[6] = Equilibrium solubility in phosphate buffer in absence of 10% Labrasol at pH 7.4; assay type: physicochemical
[7] = Equilibrium solubility in phosphate buffer in presence of 10% Labrasol at pH 7.4; assay type: physicochemical; conditions: phosphate buffer with 10% Labrasol
[8] = Apparent permeability from apical to basolateral side in human Caco2/TC7 cells at 20 uM by liquid chromatography-tandem mass spectrometry; conditions: Caco-2
[9] = Drug metabolism in human hepatic microsomes at 5 uM incubated for 20 mins in presence of NADPH by liquid chromatography-tandem mass spectrometry; assay type: ADME, Microsome; conditions: liver microsomes, read-out: Drug metabolism
Cytochrome P450 3A4 [10] = target: T2, Cytochrome P450 3A4 (Homo sapiens, UniProt P08684); assay: Inhibition of human recombinant CYP3A4 co-expressed with human P450 reductase and human b5 reductase assessed as reduction in 7-Hydroxyquinoline production using 7-benzyloxyquinoline as substrate and NADPH incubated for 15 mins by fluorimetry; assay type: ADME
Cytochrome P450 3A4 [11] = target: T2, Cytochrome P450 3A4; assay: Mechanism based time dependent inhibition of human recombinant CYP3A4 co-expressed with human P450 reductase and human b5 reductase assessed as reduction in 7-Hydroxyquinoline production using 7-benzyloxyquinoline as substrate and NADPH measured every 3 mins for 15 mins by fluorimetry; assay type: ADME; conditions: recombinant enzyme, 0.25 h
[12] = target: Hepatocyte growth factor receptor (Homo sapiens, UniProt P08581, M1250T); assay: Inhibition of phosphorylated MET M1250T mutant (unknown origin) pre-incubated for 30 mins before biotinylated poly(glutamate-alanine-tyrosine) peptide addition and measured after 5 mins by HTRF assay

T2 sequence (P08684 whole entry): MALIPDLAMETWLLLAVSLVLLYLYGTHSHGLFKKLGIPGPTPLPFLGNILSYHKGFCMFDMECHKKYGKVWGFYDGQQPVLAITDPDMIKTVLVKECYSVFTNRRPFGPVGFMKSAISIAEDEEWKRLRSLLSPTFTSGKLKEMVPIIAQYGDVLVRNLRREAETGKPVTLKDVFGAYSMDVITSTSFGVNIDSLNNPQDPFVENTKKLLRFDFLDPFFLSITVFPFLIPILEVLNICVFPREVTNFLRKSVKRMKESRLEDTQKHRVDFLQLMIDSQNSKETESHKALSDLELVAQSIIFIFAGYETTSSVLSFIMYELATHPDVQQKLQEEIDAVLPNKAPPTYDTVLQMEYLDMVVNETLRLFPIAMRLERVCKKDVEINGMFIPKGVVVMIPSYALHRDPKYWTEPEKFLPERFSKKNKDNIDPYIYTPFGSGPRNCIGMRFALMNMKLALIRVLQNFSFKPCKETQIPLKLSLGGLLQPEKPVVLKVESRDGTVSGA
Sequence of Hepatocyte growth factor receptor (Homo sapiens, UniProt P08581, L1195V) (P08581 25-1390 L1195V limits assumed): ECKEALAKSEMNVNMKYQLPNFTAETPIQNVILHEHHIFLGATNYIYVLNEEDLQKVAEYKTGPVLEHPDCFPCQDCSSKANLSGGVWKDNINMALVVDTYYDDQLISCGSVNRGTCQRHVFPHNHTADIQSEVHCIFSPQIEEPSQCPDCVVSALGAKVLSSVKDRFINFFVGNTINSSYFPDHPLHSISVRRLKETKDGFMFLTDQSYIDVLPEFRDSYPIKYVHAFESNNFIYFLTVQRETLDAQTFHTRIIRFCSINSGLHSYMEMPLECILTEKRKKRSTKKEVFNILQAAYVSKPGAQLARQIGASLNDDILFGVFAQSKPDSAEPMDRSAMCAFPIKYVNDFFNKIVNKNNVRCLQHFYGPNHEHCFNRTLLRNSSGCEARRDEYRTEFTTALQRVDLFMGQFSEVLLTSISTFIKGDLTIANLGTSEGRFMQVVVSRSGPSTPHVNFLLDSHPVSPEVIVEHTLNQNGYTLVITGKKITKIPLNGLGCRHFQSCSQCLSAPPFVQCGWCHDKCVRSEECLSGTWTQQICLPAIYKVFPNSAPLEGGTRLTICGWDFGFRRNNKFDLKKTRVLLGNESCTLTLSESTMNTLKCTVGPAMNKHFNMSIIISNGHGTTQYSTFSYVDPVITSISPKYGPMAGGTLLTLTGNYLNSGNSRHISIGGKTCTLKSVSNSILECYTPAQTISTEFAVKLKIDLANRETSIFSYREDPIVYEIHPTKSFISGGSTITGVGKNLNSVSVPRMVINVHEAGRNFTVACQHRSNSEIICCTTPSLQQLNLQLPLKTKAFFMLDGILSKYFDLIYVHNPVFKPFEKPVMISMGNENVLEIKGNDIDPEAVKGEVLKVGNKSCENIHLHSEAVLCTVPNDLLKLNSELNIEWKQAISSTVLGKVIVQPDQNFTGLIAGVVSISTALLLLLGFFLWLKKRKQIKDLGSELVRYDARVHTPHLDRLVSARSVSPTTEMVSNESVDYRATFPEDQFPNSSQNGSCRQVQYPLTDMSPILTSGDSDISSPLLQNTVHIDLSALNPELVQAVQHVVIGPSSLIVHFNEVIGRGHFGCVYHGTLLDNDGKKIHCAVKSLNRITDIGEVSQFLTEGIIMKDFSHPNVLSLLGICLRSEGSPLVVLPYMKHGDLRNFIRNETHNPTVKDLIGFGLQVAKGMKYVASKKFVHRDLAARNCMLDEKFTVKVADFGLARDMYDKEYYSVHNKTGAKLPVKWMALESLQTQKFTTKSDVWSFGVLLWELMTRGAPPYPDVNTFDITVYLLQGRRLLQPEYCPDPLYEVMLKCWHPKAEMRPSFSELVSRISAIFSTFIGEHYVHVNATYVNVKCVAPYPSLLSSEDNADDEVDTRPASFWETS
T1 sequence (P08581 whole entry): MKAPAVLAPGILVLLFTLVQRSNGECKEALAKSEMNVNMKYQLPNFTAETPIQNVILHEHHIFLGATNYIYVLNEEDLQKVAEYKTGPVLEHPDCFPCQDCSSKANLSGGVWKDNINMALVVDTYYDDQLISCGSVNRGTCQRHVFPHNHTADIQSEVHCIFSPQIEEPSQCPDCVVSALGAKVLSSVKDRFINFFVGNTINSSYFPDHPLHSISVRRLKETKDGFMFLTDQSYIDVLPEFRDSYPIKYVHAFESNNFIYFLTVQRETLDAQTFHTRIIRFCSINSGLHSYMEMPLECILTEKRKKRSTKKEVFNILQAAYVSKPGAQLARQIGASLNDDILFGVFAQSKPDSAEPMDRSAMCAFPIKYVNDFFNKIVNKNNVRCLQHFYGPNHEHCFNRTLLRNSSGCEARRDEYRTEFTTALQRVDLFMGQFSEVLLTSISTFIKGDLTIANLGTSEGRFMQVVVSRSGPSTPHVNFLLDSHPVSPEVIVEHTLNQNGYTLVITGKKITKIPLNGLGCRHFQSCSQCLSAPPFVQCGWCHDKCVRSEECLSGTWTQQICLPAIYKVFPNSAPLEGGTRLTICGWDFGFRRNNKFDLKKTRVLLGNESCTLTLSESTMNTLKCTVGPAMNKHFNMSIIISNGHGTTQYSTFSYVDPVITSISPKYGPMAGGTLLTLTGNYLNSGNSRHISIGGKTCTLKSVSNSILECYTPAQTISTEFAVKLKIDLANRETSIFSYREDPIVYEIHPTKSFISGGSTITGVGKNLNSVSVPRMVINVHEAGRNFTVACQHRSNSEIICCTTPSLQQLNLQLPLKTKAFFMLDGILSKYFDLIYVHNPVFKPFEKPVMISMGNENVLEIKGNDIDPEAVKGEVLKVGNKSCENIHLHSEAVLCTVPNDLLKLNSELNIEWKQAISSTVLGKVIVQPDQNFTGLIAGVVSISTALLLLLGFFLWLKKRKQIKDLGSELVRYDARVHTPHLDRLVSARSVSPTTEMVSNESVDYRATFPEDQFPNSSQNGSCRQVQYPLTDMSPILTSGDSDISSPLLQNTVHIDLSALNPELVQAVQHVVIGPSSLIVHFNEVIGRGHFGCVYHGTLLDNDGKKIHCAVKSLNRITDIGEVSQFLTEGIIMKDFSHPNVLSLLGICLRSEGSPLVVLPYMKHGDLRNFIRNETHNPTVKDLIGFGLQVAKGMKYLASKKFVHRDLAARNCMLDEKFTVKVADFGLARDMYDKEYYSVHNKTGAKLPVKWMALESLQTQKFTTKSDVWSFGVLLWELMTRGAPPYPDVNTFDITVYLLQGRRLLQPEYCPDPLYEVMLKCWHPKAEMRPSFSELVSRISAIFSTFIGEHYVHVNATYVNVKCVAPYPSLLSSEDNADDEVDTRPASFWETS
Sequence of Hepatocyte growth factor receptor (Homo sapiens, UniProt P08581, Y1230H) (P08581 25-1390 Y1230H limits assumed): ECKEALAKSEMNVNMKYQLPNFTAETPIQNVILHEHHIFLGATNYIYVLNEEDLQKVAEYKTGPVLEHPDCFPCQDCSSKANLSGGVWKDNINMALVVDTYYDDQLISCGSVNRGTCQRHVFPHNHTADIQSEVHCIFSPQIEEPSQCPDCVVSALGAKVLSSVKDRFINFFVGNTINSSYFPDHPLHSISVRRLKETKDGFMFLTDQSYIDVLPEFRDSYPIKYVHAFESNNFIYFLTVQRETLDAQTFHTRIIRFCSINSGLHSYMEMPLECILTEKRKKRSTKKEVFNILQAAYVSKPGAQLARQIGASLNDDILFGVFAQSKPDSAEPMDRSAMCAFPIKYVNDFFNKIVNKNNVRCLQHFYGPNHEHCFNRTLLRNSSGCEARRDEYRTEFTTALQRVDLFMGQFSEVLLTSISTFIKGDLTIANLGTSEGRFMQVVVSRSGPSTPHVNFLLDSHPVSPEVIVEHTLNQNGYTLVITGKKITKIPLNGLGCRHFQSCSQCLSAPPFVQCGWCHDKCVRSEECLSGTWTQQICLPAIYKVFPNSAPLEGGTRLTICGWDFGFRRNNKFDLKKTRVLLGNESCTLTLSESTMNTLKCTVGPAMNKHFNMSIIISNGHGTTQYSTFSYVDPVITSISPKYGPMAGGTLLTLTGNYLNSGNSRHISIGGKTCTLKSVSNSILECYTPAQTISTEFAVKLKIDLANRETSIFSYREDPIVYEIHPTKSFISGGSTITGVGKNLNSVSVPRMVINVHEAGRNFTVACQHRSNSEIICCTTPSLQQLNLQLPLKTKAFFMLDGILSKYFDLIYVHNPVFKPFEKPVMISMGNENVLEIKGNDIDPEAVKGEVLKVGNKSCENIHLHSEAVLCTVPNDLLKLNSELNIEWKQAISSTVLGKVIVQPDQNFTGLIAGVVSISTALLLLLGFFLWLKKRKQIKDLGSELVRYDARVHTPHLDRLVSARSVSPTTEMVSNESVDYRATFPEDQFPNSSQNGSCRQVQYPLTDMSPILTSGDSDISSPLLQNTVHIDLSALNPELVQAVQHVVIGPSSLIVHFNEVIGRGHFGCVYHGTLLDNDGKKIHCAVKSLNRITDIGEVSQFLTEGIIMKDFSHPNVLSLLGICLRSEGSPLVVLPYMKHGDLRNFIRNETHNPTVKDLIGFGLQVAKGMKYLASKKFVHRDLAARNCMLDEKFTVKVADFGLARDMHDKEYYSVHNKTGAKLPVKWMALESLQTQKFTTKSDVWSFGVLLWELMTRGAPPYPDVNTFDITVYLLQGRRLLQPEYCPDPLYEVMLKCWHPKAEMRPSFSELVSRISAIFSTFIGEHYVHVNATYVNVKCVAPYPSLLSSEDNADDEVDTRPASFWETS

Structure (SMILES) | pIC50 [1] | pIC50 [2] | pIC50 (MKN-45) | pIC50 [3] | pIC50 [4] | logD [5] | solubility thermodynamic [6] [µM] | solubility thermodynamic [7] [µM] | Papp A→B at 20 µM [8] [×10⁻⁶ cm/s] | metabolised at 20 min, 5 µM [9] [%] | pIC50 (Cytochrome P450 3A4 [10]) | INH (Cytochrome P450 3A4 [11]) [%/min] | pIC50 [12]
O=C(Nc1nc2ccc(Sc3nnc4ccc(-c5ccc(F)cc5)nn34)cc2s1)OCCN1CCOCC1 | 7.35 | 7.60 | 7.02 | 5.19 | < 5.00 | 4.1 | 8 (≈ 4.41 µg/mL) | 245 |  |  |  |  | 
O=C(NCCN1CCOCC1)Nc1nc2ccc(Sc3nnc4ccc(OC5CCCCCC5)nn34)cc2s1 | 7.82 |  |  |  | 6.39 |  | < 2 |  | 2 | 36 | 4.85 | -11.6 | 
O=C(CC1CC1)Nc1nc2ccc(Sc3nnc4ccc(-c5ccc(F)cc5)nn34)cc2s1 | 8.40 | 7.89 | 7.66 | < 5.00 | < 5.00 | > 4.6 | < 2 |  |  |  |  |  | 6.89
O=C(CCCN1CCOCC1)Nc1nc2ccc(Sc3nnc4ccc(-c5ccc(F)cc5)nn34)cc2s1 | 8.22 | 8.70 | 7.92 | 6.50 | 5.93 | 4.3 |  | 96 |  |  |  |  | 7.03
CCCCOc1ccc2nnc(Sc3ccc4nc(NC(=O)NCCN5CCOCC5)sc4c3)n2n1 | 8.30 |  |  |  | 6.85 |  | < 2 |  | 0.7 | 23 | 5.06 | -11.3 | 
CCNc1nc2ccc(Sc3nnc4ccc(-c5ccc(F)cc5)nn34)cc2s1 | 7.82 | 7.82 | 7.38 | < 5.00 | < 5.00 | > 4.6 | < 2.5 |  |  |  |  |  | 6.38
O=C(NCCN1CCOCC1)Nc1nc2ccc(Sc3nnc4ccc(Oc5cccc(F)c5)nn34)cc2s1 | 8.52 |  |  |  | 7.25 |  | < 2 |  | 0.8 | 16 | 5.70 | -12.2 | 
Nc1nc2ccc(Sc3nnc4ccc(-c5ccc(F)cc5)nn34)cc2s1 | 8.00 | 7.37 | 7.09 | 5.05 | < 5.00 | > 4.6 |  | 44 |  |  |  |  | 6.61

The remaining compounds from weak to strong by pIC50 [1], led by results:

pIC50 [1] | pIC50 [2] | pIC50 (MKN-45) | pIC50 [3] | pIC50 [4] | logD [5] | solubility thermodynamic [6] [µM] | solubility thermodynamic [7] [µM] | Papp A→B at 20 µM [8] [×10⁻⁶ cm/s] | metabolised at 20 min, 5 µM [9] [%] | pIC50 (Cytochrome P450 3A4 [10]) | INH (Cytochrome P450 3A4 [11]) [%/min] | pIC50 [12] | Structure (SMILES)
8.52 |  |  |  | 6.19 |  | 5 (≈ 2.5 µg/mL) | 460 |  | 51 | 5.40 | -13.1 |  | CCOc1ccc2nnc(Sc3ccc4nc(NC(=O)NCCN5CCOCC5)sc4c3)n2n1
8.70 | 7.54 | 8.57 |  | 7.64 | 3.9 | < 2 |  |  |  |  |  |  | CCN1CCC(CCNC(=O)Nc2nc3ccc(Sc4nnc5ccc(-c6cccs6)nn45)cc3s2)CC1
8.70 |  |  |  | 6.76 |  | < 2 |  | 0.8 | 32 | 5.10 | -12.8 |  | O=C(NCCN1CCOCC1)Nc1nc2ccc(Sc3nnc4ccc(Oc5ccccc5)nn34)cc2s1
9.00 |  |  |  | 6.56 |  | < 2 |  |  | 26 | 6.70 | -3.8 |  | O=C(NCCN1CCOCC1)Nc1nc2ccc(Sc3nnc4ccc(NC5CC5)nn34)cc2s1
9.00 |  |  |  | 6.66 |  | 89 (≈ 49.5 µg/mL) |  | 0.2 | 39 | < 4.40 | -14.2 |  | O=C(NCCN1CCOCC1)Nc1nc2ccc(Sc3nnc4ccc(NC5CCOCC5)nn34)cc2s1
9.00 |  |  |  | 6.86 |  | < 2 |  |  | 38 | 5.54 | -9.1 |  | O=C(NCCN1CCOCC1)Nc1nc2ccc(Sc3nnc4ccc(NC5CCCCC5)nn34)cc2s1
